# PubChem BioAssay
# Activity calls are given as the source filed them. Rule as the data show it, unless noted: active = inhibition above about 30%; inactive = the rest.
# What was measured:
# [1] = reducers of endogenous Her2 protein level, primary screen, SKBR3 breast tumor cells, AlphaScreen, ATP viability (AID 461;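 active = Her2 level under about 52% in both replicate screens, with viability over 70% of control, limit read from the data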;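 as to Her2 level: lower value means less Her2 protein in the cells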;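 as to viability: percent of carrier control wells set as 100% viability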); conditions: 18-24 h, measured here: SKBR3 viability, ATP luminescence, at 10 µM
# [2] = target: Receptor tyrosine-protein kinase erbB-2 (Homo sapiens) (UniProt P04626); assay: as above; conditions: 18-24 h, at 10 µM, stronger effect = lower value
# Sequence of Receptor tyrosine-protein kinase erbB-2 (Homo sapiens) (P04626 whole entry, looked up): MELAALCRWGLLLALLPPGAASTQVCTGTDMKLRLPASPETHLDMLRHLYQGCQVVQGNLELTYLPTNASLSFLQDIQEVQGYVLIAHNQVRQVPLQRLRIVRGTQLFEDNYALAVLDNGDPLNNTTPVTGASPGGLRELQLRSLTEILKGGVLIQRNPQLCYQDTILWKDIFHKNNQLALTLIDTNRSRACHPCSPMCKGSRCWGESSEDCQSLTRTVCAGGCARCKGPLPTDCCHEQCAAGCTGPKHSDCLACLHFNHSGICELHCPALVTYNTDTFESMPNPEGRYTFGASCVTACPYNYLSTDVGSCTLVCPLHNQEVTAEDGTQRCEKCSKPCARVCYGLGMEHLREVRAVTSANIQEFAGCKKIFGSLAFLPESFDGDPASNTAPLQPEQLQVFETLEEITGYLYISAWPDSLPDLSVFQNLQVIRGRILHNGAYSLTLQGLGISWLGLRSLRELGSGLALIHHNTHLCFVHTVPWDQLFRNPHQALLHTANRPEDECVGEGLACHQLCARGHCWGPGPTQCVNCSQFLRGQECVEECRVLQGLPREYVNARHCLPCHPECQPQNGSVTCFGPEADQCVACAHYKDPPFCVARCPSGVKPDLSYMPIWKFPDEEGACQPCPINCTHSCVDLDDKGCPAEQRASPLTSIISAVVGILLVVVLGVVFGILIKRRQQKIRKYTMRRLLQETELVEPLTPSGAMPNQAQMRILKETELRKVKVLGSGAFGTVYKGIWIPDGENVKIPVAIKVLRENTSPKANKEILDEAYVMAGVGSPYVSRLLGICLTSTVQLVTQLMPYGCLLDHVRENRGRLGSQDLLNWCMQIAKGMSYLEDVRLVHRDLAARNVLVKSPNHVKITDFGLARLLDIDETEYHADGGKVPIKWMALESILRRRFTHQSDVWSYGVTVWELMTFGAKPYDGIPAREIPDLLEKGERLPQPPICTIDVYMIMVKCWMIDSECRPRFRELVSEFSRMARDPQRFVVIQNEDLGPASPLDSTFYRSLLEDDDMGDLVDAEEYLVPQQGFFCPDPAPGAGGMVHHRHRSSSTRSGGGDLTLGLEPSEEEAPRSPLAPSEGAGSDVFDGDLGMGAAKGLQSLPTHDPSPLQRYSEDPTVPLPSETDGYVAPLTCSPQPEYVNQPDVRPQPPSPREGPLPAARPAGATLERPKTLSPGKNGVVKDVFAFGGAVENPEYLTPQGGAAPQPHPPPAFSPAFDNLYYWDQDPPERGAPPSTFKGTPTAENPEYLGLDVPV
# [3] = SK-BR-3 cell growth inhibitors, pilot screen, 24 h, human (AID 572;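 active = viability at or below 10% of carrier control in both of two separate runs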;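 also: compound exposure lasted between 18 and 24 h rather than exactly 24 h; 100% = carrier-treated control wells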); conditions: SK-BR-3 viability, CellTiter-Glo luminescence, at 10 µM, stronger effect = lower value
# [4] = HUVEC growth inhibition – cell-based, human, primary screen (AID 575;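 active = viability at or below 30% in both replicate assays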;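 also: 100% = median of untreated cell wells with 0.1% DMSO on each plate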); conditions: HUVEC proliferation, CellTiter-Glo luminescence, 72 h; at 10 µM; stronger effect = lower value
# Procedure, shortened: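 system = HUVEC primary cells | amount = 1250 cells/well | buffer or medium = supplemented EBM, 2% fetal bovine serum | dosing = single-point 10 µM, DMSO 0.1% final | times = 72 h compound incubation | detection = CTG luminescence | read-out = % viability relative to median vehicle-well signal on each plate | control set = vehicle and MePR control wells | format = collagen-coated 384-well format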
# [5] = growth inhibitors of H69AR lung tumor, primary screen, human, duplicate replicates (AID 580;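 active = viability at or under a set limit in both replicates, limit being median viability minus 3 SD, cut at about 48% in these data, passing the limit was not always enough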;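 also: 100% = mean luminescence of untreated wells and 0% = no signal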); conditions: H69AR lung tumor cells viability, ATP luminescence, 72 h; at 10 µM; stronger effect = lower value
# [6] = reversal of MRP1-mediated doxorubicin resistance, pilot screen, H69AR cells, doxorubicin co-treatment (AID 601;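 active = viability loss from added drug above about 55%, and viability with drug at most 40%, in both replicates, limit read from the data, passing the limit was not always enough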); conditions: CellTiter-Glo, 72 h, at 10 µM; for differential viability (reversal): stronger effect = higher value
# [7] = 384-well plate pilot, post-Golgi transport modulator project, inhibition of yeast transport mutant growth (AID 636; in the data active = inhibition above about 31%); conditions: absorbance 615 nm, about 18 h, stronger effect = higher value
# [8] = growth suppression of yeast trafficking mutant, preliminary HTS, modulators of trafficking downstream of Golgi apparatus project, 1536-format plate, OD 615 nm (AID 637); conditions: yeast transport mutant growth, absorbance 615 nm, 18 h; stronger effect = higher value
# [9] = H69AR cells + 2 uM doxorubicin, measured here: viability with 2 uM doxorubicin, stronger effect = lower value
# [10] = H69AR cells, compound alone cytotoxicity
Compound,viability [1] [%],Her2 level [2],viability [3],viability [4],viability [5],differential viability (reversal) ([6]; H69AR cells + 2 uM doxorubicin),"viability [6, 9] [%]","viability [6, 10] [%]",inhibition [7],inhibition [8]
O=c1c(-c2ccc(Br)cc2)coc2c(CN3CCOCC3)c(O)ccc12,85.5,80.5% (inactive),85.5% (inactive),101% (inactive),92.2% (inactive),-4.24% (inactive),96.5,92.2,-3.33% (inactive),-2.22% (inactive)
CCOC(=O)c1sc(=NC(=O)c2ccc(OC)c(OC)c2)n(C)c1C,121,84% (inactive),121% (inactive),108% (inactive),65% (inactive),-6.65% (inactive),71.7,65,-5.06% (inactive),-0.16% (inactive)
COC(=O)c1cc(S(=O)(=O)N2CCC(C)CC2)ccc1F,71,104% (inactive),71% (inactive),88.6% (inactive),88.2% (inactive),-1.02% (inactive),89.2,88.2,-3.51% (inactive),2.79% (inactive)
Cc1ccc(-n2nnnc2SCC(=O)c2cc(C)n(-c3cc(C)on3)c2C)cc1,91,83% (inactive),91% (inactive),88.5% (inactive),65.4% (inactive),-28.2% (inactive),93.6,65.4,-2.86% (inactive),1.11% (inactive)
O=C(NCc1cccnc1)C1CCCN(S(=O)(=O)c2ccc(Cl)cc2)C1 (stereo not given),102,96% (inactive),102% (inactive),77.1% (inactive),86.9% (inactive),1.95% (inactive),84.9,86.9,-2.57% (inactive),-1.75% (inactive)
Cc1cccc(C)c1NC(=O)N1CCN(C2CCCCC2)CC1,111,92.5% (inactive),111% (inactive),109% (inactive),104% (inactive),12.6% (inactive),91.6,104,-8.03% (inactive),-2.55% (inactive)
Cc1ccc2cc(CN(Cc3ccc4c(c3)OCO4)Cc3nnnn3Cc3ccco3)c(=O)[nH]c2c1C,98.5,97% (inactive),98.5% (inactive),85.1% (inactive),79.6% (inactive),13.3% (inactive),66.4,79.6,-1.33% (inactive),-3.17% (inactive)
